# Activity calls are given as the source filed them. The rule behind the calls is not given here.
# Key:
# [1] = tested on: A2780; test: Antiproliferative activity against human A2780 cells after 72 hrs by SRB assay; assay type: functional, cell-based; conditions: A2780, 72 h
# Method in brief: (§1)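 Ovarian A2780 and cisplatin-resistant A2780cis cells were exposed for 72 h and stained with SRB. IC50 comes from dose-response curves, as means±SD of three independent experiments. Final DMSO was below 1%, with matched vehicle controls.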
# [2] = tested on: HT-29; test: Cell cycle arrest in human HT-29 cells assessed as accumulation of cells at G1 phase at 100 nM after 24 hrs by propidium iodide staining-based flow cytometric analysis (reference value: 75.1 +/- 1.1%); assay type: functional
# [3] = tested on: HT-29; test: Cell cycle arrest in human HT-29 cells assessed as accumulation of cells at sub G1 phase at 350 nM after 24 hrs by propidium iodide staining-based flow cytometric analysis (reference value: 1.2 +/- 0.3%); assay type: functional
# [4] = tested on: 518A2; test: Induction of apoptosis in human 518A2 cells assessed as caspase-9 activity at 5 uM after 3.5 hrs by Caspase-Glo luminescence assay (reference value: 100 +/- 1.2%); assay type: functional
# [5] = tested on: 518A2; test: Effect on F-actin in human 518A2 cells assessed as thick stress fibers formation at 100 nM after 3 hrs by DAPI staining-based fluorescence microscopic analysis; assay type: cell-based
# Method in brief: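 518A2 melanoma cells were treated with 100 nM for 3 h. Filamentous actin was fluorescence-labelled, nuclei were counterstained with DAPI, and the cells were imaged by fluorescence microscopy. Images come from two independent experiments.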
# [6] = tested on: 518A2; test: Antimigratory activity against human 518A2 cells at 50 nM after 48 hrs by wound healing assay; assay type: functional, cell-based
# [7] = tested on: HT-29; test: Cell cycle arrest in human HT-29 cells assessed as accumulation of cells at sub G1 phase at 250 nM after 24 hrs by propidium iodide staining-based flow cytometric analysis (reference value: 1.2 +/- 0.3%); assay type: functional
# [8] = biological target: Tubulin (Homo sapiens) (UniProt P68371+Q9H4B7+P0DPH7+P68366+Q13509+Q71U36+P04350+Q3ZCM7+P07437+P68363+Q9BQE3+Q6PEY2+Q13885+Q9BVA1+Q9BUF5); test: Induction of microtubule disruption in human 518A2 cells at 100 nM after 3 hrs by DAPI staining-based fluorescence microscopic analysis; assay type: cell-based
# Method in brief: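 Microtubule organization in 518A2 melanoma cells was checked by tubulin immunofluorescence staining after 3 h exposure to 100 nM, with DAPI as the nuclear counterstain. Images come from two independent experiments.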
# [9] = tested on: 518A2; test: Induction of cell cycle arrest in human 518A2 cells; assay type: functional, cell-based
# [10] = tested on: HT-29; test: Cell cycle arrest in human HT-29 cells assessed as accumulation of cells at G2/M phase at 350 nM after 24 hrs by propidium iodide staining-based flow cytometric analysis (reference value: 11.4 +/- 1.4%); assay type: functional
# [11] = tested on: DLD-1; test: Antiproliferative activity against human DLD1 cells after 72 hrs by MTT assay; assay type: functional, cell-based; conditions: DLD-1, 72 h
# Method in brief: (§2)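 MTT read-out after 72 h of continuous exposure. Viability is expressed as percentage of viable cells relative to untreated controls. IC50 comes from dose-response curves. Values are means±SD of four independent experiments (two for some entries). DMSO was below 1%, with vehicle controls at equal DMSO. Precipitation was excluded spectrometrically and microscopically.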
# [12] = tested on: 518A2; test: Induction of apoptosis in human 518A2 cells at 100 nM after 24 hrs by TUNEL assay relative to control; assay type: functional
# [13] = Antiproliferative activity against human KB-V1/Vbl cells after 72 hrs by MTT assay; assay type: functional, cell-based; method in brief: as §2
# [14] = tested on: HT-29; test: Cell cycle arrest in human HT-29 cells assessed as accumulation of cells at G2/M phase at 250 nM after 24 hrs by propidium iodide staining-based flow cytometric analysis (reference value: 11.4 +/- 1.4%); assay type: functional
# [15] = tested on: HT-29; test: Cell cycle arrest in human HT-29 cells assessed as accumulation of cells at G2/M phase after 24 hrs by propidium iodide staining-based flow cytometric analysis; assay type: functional
# [16] = tested on: HT-29; test: Antiproliferative activity against human HT-29 cells after 72 hrs by MTT assay; assay type: functional, cell-based; conditions: HT-29, 72 h; method in brief: as §2
# [17] = Antiproliferative activity against human A2780cis cells after 72 hrs by SRB assay; assay type: functional, cell-based; method in brief: as §1
# [18] = tested on: EA.hy 926; test: Antiproliferative activity against human EAhy926 cells after 72 hrs by MTT assay; assay type: functional, cell-based; conditions: EA.hy 926, 72 h; method in brief: as §2
# [19] = tested on: EA.hy 926; test: Cytotoxicity against human EAhy926 cells at 100 nM after 24 hrs by MTT assay relative to control; assay type: cell-based; conditions: ea.hy 926, 24 h, 0.1 µM
# [20] = Antiproliferative activity against human MCF7/Topo cells after 72 hrs by MTT assay; assay type: functional, cell-based; method in brief: as §2
# [21] = tested on: HT-29; test: Cell cycle arrest in human HT-29 cells assessed as accumulation of cells at G1 phase at 350 nM after 24 hrs by propidium iodide staining-based flow cytometric analysis (reference value: 75.1 +/- 1.1%); assay type: functional
# [22] = tested on: HT-29; test: Cell cycle arrest in human HT-29 cells assessed as accumulation of cells at S phase at 100 nM after 24 hrs by propidium iodide staining-based flow cytometric analysis (reference value: 12.3 +/- 0.4%); assay type: functional
# [23] = tested on: HT-29; test: Cell cycle arrest in human HT-29 cells assessed as accumulation of cells at S phase at 250 nM after 24 hrs by propidium iodide staining-based flow cytometric analysis (reference value: 12.3 +/- 0.4%); assay type: functional
# [24] = tested on: HT-29; test: Cell cycle arrest in human HT-29 cells assessed as accumulation of cells at G2/M phase at 100 nM after 24 hrs by propidium iodide staining-based flow cytometric analysis (reference value: 11.4 +/- 1.4%); assay type: functional
# [25] = tested on: HT-29; test: Cell cycle arrest in human HT-29 cells assessed as accumulation of cells at sub G1 phase at 100 nM after 24 hrs by propidium iodide staining-based flow cytometric analysis (reference value: 1.2 +/- 0.3%); assay type: functional
# [26] = tested on: 518A2; test: Antiproliferative activity against human 518A2 cells after 72 hrs by MTT assay; assay type: functional, cell-based; conditions: for IC50: 518A2, 72 h; method in brief: as §2
# [27] = tested on: HT-29; test: Cell cycle arrest in human HT-29 cells assessed as accumulation of cells at G1 phase at 250 nM after 24 hrs by propidium iodide staining-based flow cytometric analysis (reference value: 75.1 +/- 1.1%); assay type: functional
# [28] = tested on: HT-29; test: Cell cycle arrest in human HT-29 cells assessed as accumulation of cells at S phase at 350 nM after 24 hrs by propidium iodide staining-based flow cytometric analysis (reference value: 12.3 +/- 0.4%); assay type: functional
# [29] = tested on: 518A2; test: Induction of apoptosis in human 518A2 cells assessed as accumulation at subG1 phase; assay type: functional, cell-based
# [30] = tested on: EA.hy 926; test: Antiangiogenic activity against human EAhy926 cells assessed as inhibition of tube formation on matrigel at 100 nM after 24 hrs by light microscopic analysis; assay type: functional, cell-based
# Method in brief: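 Ea.Hy926 endothelial hybrid cells were seeded on matrigel with compound and examined for tubular/cord-like network formation versus untreated controls. Viability under the same conditions was checked in parallel by MTT to exclude cytotoxic effects.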
# [31] = tested on: PANC-1; test: Antiproliferative activity against human PANC1 cells after 72 hrs by MTT assay; assay type: functional, cell-based; conditions: PANC-1, 72 h; method in brief: as §2
# [32] = biological target: Tubulin (Sus scrofa, UniProt P02554+P02550); test: Inhibition of porcine brain tubulin polymerization after 2 hrs
# [33] = tested on: HCT-116; test: Antiproliferative activity against human HCT116 cells after 72 hrs by MTT assay; assay type: functional, cell-based; conditions: HCT-116, 72 h; method in brief: as §2
IC50 [1],Activity [8],IC50 [11],IC50 [16],SMILES,Activity [2],Activity [3],Activity [4],Activity [5],Activity [6],Activity [7],Activity [9],Activity [10],Activity [12],IC50 [13],Activity [14],Activity [15],IC50 [17],IC50 [18],Activity [19],IC50 [20],also measured
18.7 nM,Active,33.7 nM,46.9 nM,N#CC1=C(N)Oc2c(ccc3ccccc23)C1c1cccc([N+](=O)[O-])c1 (stereo not drawn),49.3%,12.2%,114.7%,Active,Active,13%,inactive,23.9%,61.4%,22.6 nM,12.9%,Dose-dependent effect,26 nM,35.6 nM,> 68%,11.8 nM,Activity [21]: 39.8%; Activity [22]: 26.2%; Activity [23]: 22.4%; Activity [24]: 18.4%; Activity [25]: 6.1%; Activity [26]: Dose-dependent effect; IC50 [26]: 35.9 nM; Activity [27]: 51.7%; Activity [28]: 24.1%; Activity [29]: Active; Activity [30]: Active; IC50 [31]: 12.5 nM; I50 [32]: 7.1 µM; IC50 [33]: 44.3 nM
17 nM,Active,32.3 nM,176 nM,N#CC1=C(N)Oc2c(ccc3ccccc23)C1c1cc(F)cc(F)c1 (stereo not drawn),40.3%,13.4%,133%,Active,Active,11.3%,inactive,43.5%,67.5%,25.8 nM,33.6%,Dose-dependent effect,20.3 nM,31.5 nM,> 68%,20.1 nM,Activity [21]: 30.8%; Activity [22]: 20.7%; Activity [23]: 19.2%; Activity [24]: 31.8%; Activity [25]: 7.1%; Activity [26]: Dose-dependent effect; IC50 [26]: 26.4 nM; Activity [27]: 35.9%; Activity [28]: 12.3%; Activity [29]: Active; Activity [30]: Active; IC50 [31]: 19.5 nM; I50 [32]: 9.6 µM; IC50 [33]: 47 nM

# Reference: ChEMBL document CHEMBL4330063, “New naphthopyran analogues of LY290181 as potential tumor vascular-disrupting agents” (Eur J Med Chem, 2019)
